ChEMBL document CHEMBL2176901, “Pyrrolo[3,4-h]quinolinones a new class of photochemotherapeutic agents” (Bioorg Med Chem, 2011)
The source made the active and inactive calls. No cut-off for these calls is given here.

Assays:
Jurkat [1] = assay: Phototoxicity in 2.5 J/cm'2 UV-A irradiated human Jurkat cells after 72 hrs by MTT assay; type: functional, cell-based; settings: light or radiation study
Outline: (§1)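 HL-60 and Jurkat (8×10³/well, RPMI-1640) and MCF-7, LoVo, NCTC-2544 (5×10³/well; DMEM or Ham's F12) preincubated 18 h at 37 °C, 5% CO₂. Compound in DMSO diluted in HBSS pH 7.2, 30 min at 37 °C, then UV-A at 2.5 or 3.75 J/cm². Medium replaced, 72 h incubation, MTT read-out. IC50 as mean ± SEM of three experiments.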

LoVo = assay: Phototoxicity in 3.75 J/cm'2 UV-A irradiated human LoVo cells after 72 hrs by MTT assay; type: functional, cell-based; settings: light or radiation study
Outline: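 Seeded at 5 × 10³ cells/well with 10% FBS: MCF-7 and NCTC-2544 in DMEM, LoVo in Ham's F12. Pre-incubated 18 h at 37 °C, 5% CO2. Compound (DMSO stock diluted in HBSS pH 7.2) was applied for 30 min at 37 °C, then UV-A irradiation (mainly 365 nm, 4.0 mW/cm²). Medium was restored for 72 h before MTT. IC50 is the mean ± SEM of three experiences.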

MCF7 = assay: Phototoxicity in 2.5 J/cm'2 UV-A irradiated human MCF7 cells assessed as cell viability after 72 hrs by MTT assay in presence of radical scavenger DMTU; type: functional, cell-based
Outline: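 MCF-7 cells given compound plus scavenger in HBSS, 30 min at 37 °C, then UV-A (2.5 J/cm², 365 nm lamp). Medium replaced; viability by MTT after 72 h. Means ± SEM of at least three independent experiments.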

Jurkat [2] = assay: Induction of apoptosis in 3.75 J/cm'2 UV-A irradiated human Jurkat cells assessed as viable cells at 10 uM after 24 hrs by Annexin-V-FITC and propidium iodide based flow cytometry (reference value: 91%); type: functional; settings: light or radiation study, read-out: Activity
Nucleic Acid [3] = assay: Binding affinity to salmon testes DNA at drug/DNA ratio of 0.03 by linear dichroism analysis; type: nucleic-acid assay; settings: Salmonidae
Outline: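 Flow linear dichroism in 10 mM phosphate buffer pH 7.2. Samples oriented in a rotating cylindrical cuvette (0.14 cm path, 800 rpm) at several drug/DNA ratios.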

Jurkat [4] = assay: Cell cycle arrest in UV-A irradiated human Jurkat cells assessed as accumulation at G2/M phase at 5 uM after 24 hrs by propidium iodide based flow cytometry (reference value: 10.3 %); type: functional
Outline: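 Exponentially growing Jurkat cells (5×10^5) irradiated with UV-A (365 nm lamp, 2.5 J/cm²) in presence of compound. After 24 h: fixed in ice-cold 70% ethanol, lysed with RNAse A, stained with PI (10 µg/ml), analysed by flow cytometry. Phases calculated on living cells; subG1 is hypodiploid DNA peak.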

[5] = Drug uptake in mitochondria of human NCTC-2544 cells at 10 uM after 2 hrs by fluorescence microphotography; type: ADME; settings: nctc-2544, 2 h
Outline: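 NCTC-2544 cells attached in Petri dishes, given compound at 10 μM for 2 h, washed with HBSS. Then 30 min with Rhodamine 123 (mitochondria), LysoTracker RED, CellMask Orange (plasma membrane) or ER-Tracker. Blue compound fluorescence overlaid on probe images by video-confocal microscopy.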

HL-60 = assay: Phototoxicity in 3.75 J/cm'2 UV-A irradiated human HL60 cells after 72 hrs by MTT assay; type: functional, cell-based; settings: HL-60, light or radiation study; outline: as §1
Nucleic Acid [6] = assay: Induction of photo-induced DNA damage in Escherichia coli pBR322 DNA at drug:DNA ratio of 1:3 by agarose gel electrophoresis in presence of nitrogen flux; type: nucleic-acid assay
Outline: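 Supercoiled pBR322 (100 ng) in 10 mM phosphate buffer pH 7.2 irradiated with UV-A (3.75 J/cm²) at [DNA]/[drug] 1/3, with additives, under nitrogen or in deuterated buffer as stated. Aliquots then incubated at 37 °C with Fpg or Endo III. Run on 1% agarose in TAE, 80 V for 2 h, stained with ethidium bromide; Form I/II fractions from band densitometry.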

Jurkat [7] = assay: Induction of lipid peroxidation in 3.75 J/cm'2 UV-A irradiated human Jurkat cells assessed as increase in TBARS formation after 24 hrs by thiobarbituric acid assay; type: functional, cell-based
Outline: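 Lipid peroxidation measured as MDA–thiobarbituric acid adducts, with BHT added to samples; calibrated to a 1,1,3,3-tetraethoxypropane standard curve; protein by Peterson method.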

Activity (Nucleic Acid [3]): inactive | Drug uptake [5]: Active
Structure (SMILES): CCOC(=O)c1c2c(c(C)n1C)-c1c(cc(S(=O)(=O)c3ccccc3)c(=O)n1C)CC2
IC50 (Jurkat [1]): 1200 nM | IC50 (LoVo): 400 nM | Activity (MCF7): inactive | viability at 10 µM (Jurkat [2]): 45.2% | Activity (Jurkat [4]): 4.2% | IC50 (HL-60): 900 nM | Activity (Nucleic Acid [6]): inactive | Activity (Jurkat [7]): Dose-dependent effect
